≈ marks a conversion by molar mass, not a printed value.
Experiments:
Assay type in all cases: cell-based
[1] = test system: S. aureus ATCC 29213; assay: MIC, 96-well microtiter broth dilution; conditions: Staphylococcus aureus, ATCC29213, read-out: MIC S. aureus ATCC 29213
[2] = test system: S. aureus ATCC 43300; assay: MIC, 96-well microtiter broth dilution; conditions: Staphylococcus aureus, ATCC43300|MRSA, read-out: MIC S. aureus ATCC 43300
[3] = test system: S. aureus ATCC BAA-41; assay: MIC, 96-well microtiter broth dilution; conditions: Staphylococcus aureus, ATCCBAA41|MRSA, read-out: MIC S. aureus ATCC BAA-41
[4] = test system: S. aureus ATCC BAA-1747; assay: MIC, 96-well microtiter broth dilution; conditions: Staphylococcus aureus, ATCCBAA1747|MRSA, read-out: MIC S. aureus ATCC BAA-1747
[5] = test system: S. aureus ATCC BAA-1720; assay: MIC, 96-well microtiter broth dilution; conditions: Staphylococcus aureus, ATCCBAA1720|MRSA, read-out: MIC S. aureus ATCC BAA-1720
[6] = test system: E. faecalis ATCC 29212; assay: MIC, 96-well microtiter broth dilution; conditions: Enterococcus faecalis, ATCC29212, read-out: MIC E. faecalis ATCC 29212
[7] = test system: E. faecium ATCC 49624; assay: MIC, 96-well microtiter broth dilution; conditions: Enterococcus faecium, ATCC49624, read-out: MIC E. faecium ATCC 49624
[8] = test system: E. faecium ATCC 700221; assay: MIC, 96-well microtiter broth dilution; conditions: Enterococcus faecium, ATCC700221, read-out: MIC E. faecium ATCC 700221
[9] = test system: S. epidermidis ATCC 12228; assay: MIC, 96-well microtiter broth dilution; conditions: Staphylococcus epidermidis, ATCC12228, read-out: MIC S. epidermidis ATCC 12228
[10] = test system: E. coli ATCC 25922; assay: MIC, 96-well microtiter broth dilution; conditions: Escherichia coli, ATCC25922, read-out: MIC E. coli ATCC 25922
[11] = test system: E. coli ATCC 8739; assay: MIC, 96-well microtiter broth dilution; conditions: Escherichia coli, ATCC8739, read-out: MIC E. coli ATCC 8739
[12] = test system: E. coli ATCC BAA-2469; assay: MIC, 96-well microtiter broth dilution
[13] = test system: S. aureus ATCC 29213; assay: In vitro drug resistance development, serial passage
Procedure, shortened: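 Serial passage against S. aureus ATCC 29213: culture from the 0.5 × MIC well of the prior MIC plate diluted to 5 × 10^5 CFU mL−1 and exposed to a range of test compound concentrations. MIC read after 24 h at 37 °C. Cycle repeated 35 times. Ciprofloxacin, vancomycin and rifampin passaged in parallel.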

Row | SMILES | MIC [1] [µg/mL] | MIC [2] [µg/mL] | MIC [3] [µg/mL] | MIC [4] [µg/mL] | MIC [5] [µg/mL] | MIC [6] [µg/mL] | MIC [7] [µg/mL] | MIC [8] [µg/mL] | MIC [9] [µg/mL] | MIC [10] [µg/mL] | MIC [11] [µg/mL] | MIC against antibiotics resistant E. coli mutant NDM-1 strain [12] [µg/mL] | Increase of MIC after 35 passages [13] [fold]
1 | C[n+]1c(/C=C/c2ccc(O)cc2)cc(/C=C2\Sc3ccccc3N2CCCN2CCOCC2)c2ccccc21.[I-] [Compound 4c2, 2-((E)-4-Hydroxystyryl)-1-methyl-4-((Z)-(3-(3-morpholinopropyl)benzo[d]thiazol-2(3H)-ylidene)methyl)quinolin-1-ium iodide] | 16 | 16 | 8 | 16 | 32 | 16 | 8 | 4 | 4 | 4 | 32 | – | –
2 | C[n+]1c(/C=C/c2ccc(O)cc2)cc(/C=C2\Sc3ccccc3N2CCCN2CCCC2)c2ccccc21.[I-] [Compound 4d2, 2-((E)-4-Hydroxystyryl)-1-methyl-4-((Z)-(3-(3-(pyrrolidin-1-yl)propyl)benzo[d]thiazol-2(3H)-ylidene)methyl)quinolin-1-ium iodide] | 32 | 32 | 32 | 32 | 32 | 64 | 32 | 32 | 16 | 32 | 32 | – | –
3 | CO[C@H]1/C=C/O[C@@]2(C)Oc3c(C)c(O)c4c(O)c(c(/C=N/N5CCN(C)CC5)c(O)c4c3C2=O)NC(=O)/C(C)=C\C=C\[C@H](C)[C@H](O)[C@@H](C)[C@@H](O)[C@@H](C)[C@H](OC(C)=O)[C@@H]1C [rif, rifampin, reference compound] | 0.5 (≈ 0.608 µM) | < 0.125 | < 0.125 | < 0.125 | < 0.125 | 0.5 (≈ 0.608 µM) | < 0.125 | < 0.125 | 1 (≈ 1.22 µM) | 4 (≈ 4.86 µM) | 8 (≈ 9.72 µM) | > 64 | 8192
4 | C[n+]1ccc(/C=C2\Sc3ccccc3N2CCCN2CCCCC2)c2ccccc21.[I-] [Compound 4b3, (Z)-1-Methyl-4-((3-(3-(piperidin-1-yl)propyl)benzo[d]thiazol-2(3H)-ylidene)methyl)quinolin-1-ium iodide] | 32 | 8 | 4 | 8 | 16 | > 64 | 32 | 32 | 2 | 2 | 4 | – | –
5 | C[n+]1c(/C=C/c2c[nH]c3ccccc23)cc(/C=C2\Sc3ccccc3N2CCCN2CCOCC2)c2ccccc21.[I-] [Compound 4c1, 2-((E)-2-(1H-Indol-3-yl)vinyl)-1-methyl-4-((Z)-(3-(3-morpholinopropyl)benzo[d]thiazol-2(3H)-ylidene)methyl)quinolin-1-ium iodide] | 16 | 16 | 16 | 16 | 16 | 16 | 16 | 8 | 2 | 8 | 64 | – | –
6 | CC1(C)S[C@@H]2[C@H](NC(=O)[C@H](N)c3ccccc3)C(=O)N2[C@H]1C(=O)O [amp, ampicillin, reference compound] | > 64 | > 64 | > 64 | > 64 | > 64 | 0.5 (≈ 1.43 µM) | 0.25 (≈ 0.715 µM) | > 64 | > 64 | 1 (≈ 2.86 µM) | 2 (≈ 5.72 µM) | > 64 | –
7 | COc1cccc(OC)c1C(=O)N[C@@H]1C(=O)N2[C@@H]1SC(C)(C)[C@@H]2C(=O)O [meth, methicillin, reference compound] | 0.5 (≈ 1.31 µM) | 512 (≈ 1350 µM) | 1020 (≈ 2690 µM) | 256 (≈ 673 µM) | 1020 (≈ 2690 µM) | 1 (≈ 2.63 µM) | 4 (≈ 10.5 µM) | 1.5 (≈ 3.94 µM) | 0.5 (≈ 1.31 µM) | 2 (≈ 5.26 µM) | > 64 | > 64 | –
8 | C[n+]1c(/C=C/c2c[nH]c3ccccc23)cc(/C=C2\Sc3ccccc3N2CCCN2CCCC2)c2ccccc21.[I-] [Compound 4d1, 2-((E)-2-(1H-Indol-3-yl)vinyl)-1-methyl-4-((Z)-(3-(3-(pyrrolidin-1-yl)propyl)benzo[d]thiazol-2(3H)-ylidene)methyl)quinolin-1-ium iodide] | 16 | 8 | 4 | 8 | 8 | 32 | 8 | 16 | 2 | 4 | 16 | – | –
9 | O=C(O)c1cn(C2CC2)c2cc(N3CCNCC3)c(F)cc2c1=O [ciprofloxacin] | – | – | – | – | – | – | – | – | – | – | – | – | 32
10 | CSc1ccc(/C=C/c2cc(/C=C3\Sc4ccccc4N3CCCN3CCCC3)c3ccccc3[n+]2C)cc1.[I-] [Compound 4d3, 1-Methyl-2-((E)-4-(methylthio)styryl)-4-((Z)-(3-(3-(pyrrolidin-1-yl)propyl)benzo[d]thiazol-2(3H)-ylidene)methyl)quinolin-1-ium iodide] | 16 | 32 | 32 | 32 | 32 | 64 | 64 | 32 | 16 | – | 32 | – | –
11 | CN[C@H](CC(C)C)C(=O)N[C@H]1C(=O)N[C@@H](CC(N)=O)C(=O)N[C@H]2C(=O)N[C@H]3C(=O)N[C@H](C(=O)N[C@H](C(=O)O)c4cc(O)cc(O)c4-c4cc3ccc4O)[C@H](O)c3ccc(c(Cl)c3)Oc3cc2cc(c3O[C@@H]2O[C@H](CO)[C@@H](O)[C@H](O)[C@H]2O[C@H]2C[C@](C)(N)[C@H](O)[C@H](C)O2)Oc2ccc(cc2Cl)[C@H]1O [van, vancomycin, reference compound] | 2 (≈ 1.38 µM) | 2 (≈ 1.38 µM) | 2 (≈ 1.38 µM) | 1 (≈ 0.69 µM) | 0.5 (≈ 0.345 µM) | 2 (≈ 1.38 µM) | 0.5 (≈ 0.345 µM) | 1020 (≈ 707 µM) | > 64 | > 64 | > 64 | > 64 | 512
12 | Cc1cc(/C=C2\Sc3ccccc3N2CCCN2CCCCC2)c2ccccc2[n+]1C.[I-] [Compound 4a3, (Z)-1,2-Dimethyl-4-((3-(3-(piperidin-1-yl)propyl)benzo[d]thiazol-2(3H)-ylidene)methyl)quinolin-1-ium iodide] | 32 | 32 | 8 | 32 | 32 | 64 | 32 | 32 | 8 | 4 | 4 | – | –

Reference: paper PMC9052103 (RSC Advances, 2020)
